Test results taken from ChEMBL document CHEMBL1275351, “Novel spirotetracyclic zwitterionic dual H(1)/5-HT(2A) receptor antagonists for the treatment of sleep disorders” (J Med Chem, 2010).
pIC50, pKi: −log10 of the molar value.

test system: Rattus norvegicus; assay: Hypnotic activity in Sprague-Dawley rat assessed as non-rapid eye movement latency period at 1 mg/kg, po administered during active phase; format: functional
Summary of the method: (§1)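 Male Sprague-Dawley rats (275-300 g) carried implanted telemetric EEG/EMG transmitters and were used 3 weeks after surgery. Oral dosing (2 mL/kg) was given 6 h after lights off (CT18) in a randomized crossover versus vehicle. Recording ran for 5 h in 10 s epochs scored by FFT. n = 8, mean ± SEM; one-way ANOVA with Dunnett's test.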

| Structure (SMILES) | Time [min] |
| --- | --- |
| O=C(O)C1CN(C2CC[C@]3(Cc4ccccc4Cc4ccccc43)C2)C1 (some centres not stated) | 58.1 |

test system: Rattus norvegicus; assay: Hypnotic activity in Sprague-Dawley rat assessed as non-rapid eye movement latency period at 3 mg/kg, po administered during active phase; format: functional; summary of the method: as §1

| Structure (SMILES) | Time [min] |
| --- | --- |
| O=C(O)C1CN(C2CC[C@]3(Cc4ccccc4Cc4ccccc43)C2)C1 (some centres not stated) | 51.6 |

test system: not listed separately; assay: Fraction unbound in rat blood; format: ADME, tissue-based

| Structure (SMILES) | fraction unbound |
| --- | --- |
| O=C(O)C1CN(C2CC[C@]3(Cc4ccccc4Cc4ccccc43)C2)C1 (some centres not stated) | 0.12 |

test system: Rattus norvegicus; assay: Hypnotic activity in Sprague-Dawley rat assessed as non-rapid eye movement sleep at 1 mg/kg, po administered during active phase; format: functional; summary of the method: as §1

| Structure (SMILES) | Time [min] |
| --- | --- |
| O=C(O)C1CN(C2CC[C@]3(Cc4ccccc4Cc4ccccc43)C2)C1 (some centres not stated) | 87.4 |

target: 5-hydroxytryptamine receptor 2A (Homo sapiens, UniProt P28223); assay: Antagonist activity at human 5HT2A receptor expressed in HEK cells assessed as inhibition of intracellular calcium accumulation by aequorin assay; format: functional, cell-based, HEK293
Sequence (P28223 whole entry): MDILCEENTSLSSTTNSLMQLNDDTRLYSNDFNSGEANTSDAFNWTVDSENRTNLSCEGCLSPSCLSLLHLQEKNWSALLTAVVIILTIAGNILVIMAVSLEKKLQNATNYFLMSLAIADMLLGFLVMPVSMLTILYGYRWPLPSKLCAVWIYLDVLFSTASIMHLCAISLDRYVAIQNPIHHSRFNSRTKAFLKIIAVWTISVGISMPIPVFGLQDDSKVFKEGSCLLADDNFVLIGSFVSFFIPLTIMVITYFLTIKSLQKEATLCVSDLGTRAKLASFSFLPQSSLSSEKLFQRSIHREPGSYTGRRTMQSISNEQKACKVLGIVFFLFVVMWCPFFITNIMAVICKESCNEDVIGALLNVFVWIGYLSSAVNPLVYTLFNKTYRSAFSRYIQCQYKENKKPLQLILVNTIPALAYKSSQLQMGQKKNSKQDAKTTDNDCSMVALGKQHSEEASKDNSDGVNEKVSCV

| Structure (SMILES) | pKi |
| --- | --- |
| O=C(O)C1CN(C2CC[C@]3(Cc4ccccc4Cc4ccccc43)C2)C1 (some centres not stated) | 7.80 |

target: Histamine H1 receptor (Rattus norvegicus, UniProt P31390); assay: Displacement of [3H]pyrilamine from histamine H1 receptor in Sprague-Dawley rat cortical membrane by liquid scintillation counting
Sequence (P31390 whole entry): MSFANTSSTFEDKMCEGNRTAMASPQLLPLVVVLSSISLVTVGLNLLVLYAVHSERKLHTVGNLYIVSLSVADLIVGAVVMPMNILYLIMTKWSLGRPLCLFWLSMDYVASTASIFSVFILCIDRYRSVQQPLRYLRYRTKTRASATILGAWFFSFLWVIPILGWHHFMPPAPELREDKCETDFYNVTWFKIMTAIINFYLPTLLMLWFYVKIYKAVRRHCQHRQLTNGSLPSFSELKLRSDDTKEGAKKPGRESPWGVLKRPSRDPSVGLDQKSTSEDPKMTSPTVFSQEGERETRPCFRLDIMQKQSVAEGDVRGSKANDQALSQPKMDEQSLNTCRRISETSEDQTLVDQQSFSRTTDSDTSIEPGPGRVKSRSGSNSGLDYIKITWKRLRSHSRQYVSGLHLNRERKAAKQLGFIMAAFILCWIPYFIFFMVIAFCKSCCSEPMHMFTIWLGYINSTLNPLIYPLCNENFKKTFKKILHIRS
Summary of the method: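 Cerebral cortex membranes from male Sprague-Dawley rats (200-250 g), 150 μg/well. Incubated with 0.6 nM [3H]pyrilamine in 50 mM HEPES, pH 7.4, for 2 h at room temperature. Filtered on PEI-soaked GF/B and counted by scintillation. Nonspecific binding with 10 μM cetirizine. Ki by Cheng-Prusoff; mean of two experiments in duplicate.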

| Structure (SMILES) | pKi |
| --- | --- |
| O=C(O)C1CN(C2CC[C@]3(Cc4ccccc4Cc4ccccc43)C2)C1 (some centres not stated) | 8.25 |

test system: Rattus norvegicus; assay: Hypnotic activity in Sprague-Dawley rat assessed as rapid eye movement sleep at 10 mg/kg, po administered during active phase; format: functional; summary of the method: as §1

| Structure (SMILES) | Time [min] |
| --- | --- |
| O=C(O)C1CN(C2CC[C@]3(Cc4ccccc4Cc4ccccc43)C2)C1 (some centres not stated) | 14.6 |

test system: Rattus norvegicus; assay: Hypnotic activity in Sprague-Dawley rat assessed as rapid eye movement latency period at 10 mg/kg, po administered during active phase; format: functional; summary of the method: as §1

| Structure (SMILES) | Time [min] |
| --- | --- |
| O=C(O)C1CN(C2CC[C@]3(Cc4ccccc4Cc4ccccc43)C2)C1 (some centres not stated) | 64.5 |

target: T1, 5-hydroxytryptamine receptor 2C (Homo sapiens, UniProt P28335); assay: Antagonist activity at human 5HT2C receptor expressed in human SH-SY5Y cells by FLIPR assay; format: functional, cell-based
T1 sequence (P28335 whole entry): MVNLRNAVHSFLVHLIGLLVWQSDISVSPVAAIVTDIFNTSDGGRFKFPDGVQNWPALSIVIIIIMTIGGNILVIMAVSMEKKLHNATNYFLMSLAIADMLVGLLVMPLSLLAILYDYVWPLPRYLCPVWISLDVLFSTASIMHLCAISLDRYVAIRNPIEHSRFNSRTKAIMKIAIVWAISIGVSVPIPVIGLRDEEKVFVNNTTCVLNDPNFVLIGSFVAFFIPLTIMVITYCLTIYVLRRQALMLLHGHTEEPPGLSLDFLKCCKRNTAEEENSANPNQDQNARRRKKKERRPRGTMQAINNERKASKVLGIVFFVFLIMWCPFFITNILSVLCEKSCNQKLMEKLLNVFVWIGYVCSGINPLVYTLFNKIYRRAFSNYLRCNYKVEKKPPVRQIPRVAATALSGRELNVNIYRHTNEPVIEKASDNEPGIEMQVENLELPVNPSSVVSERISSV

| Structure (SMILES) | pKi |
| --- | --- |
| O=C(O)C1CN(C2CC[C@]3(Cc4ccccc4Cc4ccccc43)C2)C1 (some centres not stated) | 8.20 |

test system: Rattus norvegicus; assay: Hypnotic activity in Sprague-Dawley rat assessed as rapid eye movement sleep at 3 mg/kg, po administered during active phase; format: functional; summary of the method: as §1

| Structure (SMILES) | Time [min] |
| --- | --- |
| O=C(O)C1CN(C2CC[C@]3(Cc4ccccc4Cc4ccccc43)C2)C1 (some centres not stated) | 16.1 |

test system: Rattus norvegicus; assay: Hypnotic activity in Sprague-Dawley rat assessed as non-rapid eye movement sleep at 3 mg/kg, po administered during active phase; format: functional; summary of the method: as §1

| Structure (SMILES) | Time [min] |
| --- | --- |
| O=C(O)C1CN(C2CC[C@]3(Cc4ccccc4Cc4ccccc43)C2)C1 (some centres not stated) | 118.6 |

test system: Rattus norvegicus; assay: Hypnotic activity in Sprague-Dawley rat assessed as total sleep time at 1 mg/kg, po administered during active phase; format: functional; summary of the method: as §1

| Structure (SMILES) | Time [min] |
| --- | --- |
| O=C(O)C1CN(C2CC[C@]3(Cc4ccccc4Cc4ccccc43)C2)C1 (some centres not stated) | 98.1 |

target: Cytochrome P450 3A4 (Homo sapiens, UniProt P08684); assay: Inhibition of human CYP3A4 transfected in bactosome expression system by spectrofluorimetry; format: ADME
Sequence (P08684 whole entry): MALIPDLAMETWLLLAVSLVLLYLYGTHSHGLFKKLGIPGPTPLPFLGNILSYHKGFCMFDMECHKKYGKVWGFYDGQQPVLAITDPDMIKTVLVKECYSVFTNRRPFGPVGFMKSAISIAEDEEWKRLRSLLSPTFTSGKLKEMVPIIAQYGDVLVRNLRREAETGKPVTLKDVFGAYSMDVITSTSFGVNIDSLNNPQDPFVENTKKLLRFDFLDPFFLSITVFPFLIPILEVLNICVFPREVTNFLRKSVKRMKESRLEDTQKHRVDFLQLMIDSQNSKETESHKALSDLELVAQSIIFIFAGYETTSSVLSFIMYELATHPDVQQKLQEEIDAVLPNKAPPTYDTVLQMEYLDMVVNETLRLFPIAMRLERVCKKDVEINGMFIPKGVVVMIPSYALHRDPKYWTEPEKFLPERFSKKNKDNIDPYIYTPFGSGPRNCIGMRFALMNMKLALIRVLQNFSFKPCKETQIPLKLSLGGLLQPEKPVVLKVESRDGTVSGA
Summary of the method: (§2)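 Recombinant human CYP Bactosomes (0.1 mg/mL) in 50 mM phosphate buffer, pH 7.4. Compound at 0.1-10 μM was preincubated with fluorogenic substrate for 10 min at 37 °C, and the reaction was started with an NADPH regenerating system. Metabolite fluorescence was followed for 10 min. Substrates: 1A2 ethoxyresorufin 0.5 μM; 2C9 FCA 50 μM; 2C19 BMC 10 μM; 2D6 MMC 10 μM; 3A4 DEF 1 μM or 7-BQ 25 μM. Run in triplicate.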

| Structure (SMILES) | pIC50 |
| --- | --- |
| O=C(O)C1CN(C2CC[C@]3(Cc4ccccc4Cc4ccccc43)C2)C1 (some centres not stated) | < 5.00 |

target: 5-hydroxytryptamine receptor 2A (Rattus norvegicus, UniProt P14842); assay: Displacement of [3H]ketanserin from 5HT2A receptor in Sprague-Dawley rat cortical membrane by liquid scintillation counting
Sequence (P14842 whole entry): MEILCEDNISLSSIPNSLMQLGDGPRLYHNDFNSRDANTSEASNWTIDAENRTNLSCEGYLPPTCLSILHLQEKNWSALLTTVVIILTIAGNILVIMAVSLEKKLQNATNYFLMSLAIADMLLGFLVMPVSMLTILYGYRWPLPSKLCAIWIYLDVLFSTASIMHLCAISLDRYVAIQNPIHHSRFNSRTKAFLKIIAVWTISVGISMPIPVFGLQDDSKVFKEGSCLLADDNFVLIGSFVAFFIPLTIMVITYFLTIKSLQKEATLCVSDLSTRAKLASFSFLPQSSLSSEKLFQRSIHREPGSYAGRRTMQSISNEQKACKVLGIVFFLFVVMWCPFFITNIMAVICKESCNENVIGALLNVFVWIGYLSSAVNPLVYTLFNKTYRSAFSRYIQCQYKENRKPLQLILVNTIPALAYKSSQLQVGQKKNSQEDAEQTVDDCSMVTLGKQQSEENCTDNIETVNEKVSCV
Summary of the method: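 Cerebral cortex membranes from male Sprague-Dawley rats (200-250 g), 50 μg/well. Incubated with 1 nM [3H]ketanserin in 50 mM Tris-HCl, 10 mM MgCl2, pH 7.4, for 1 h at 37 °C with shaking. Filtered on PEI-soaked GF/B and counted by scintillation. Nonspecific binding with 10 μM mianserin. Ki by Cheng-Prusoff; mean of two experiments in duplicate.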

| Structure (SMILES) | pKi |
| --- | --- |
| O=C(O)C1CN(C2CC[C@]3(Cc4ccccc4Cc4ccccc43)C2)C1 (some centres not stated) | 7.48 |

target: Histamine H1 receptor (Homo sapiens, UniProt P35367); assay: Antagonist activity against human histamine H1 receptor expressed in CHO cells by FLIPR assay; format: functional, cell-based
Sequence (P35367 whole entry): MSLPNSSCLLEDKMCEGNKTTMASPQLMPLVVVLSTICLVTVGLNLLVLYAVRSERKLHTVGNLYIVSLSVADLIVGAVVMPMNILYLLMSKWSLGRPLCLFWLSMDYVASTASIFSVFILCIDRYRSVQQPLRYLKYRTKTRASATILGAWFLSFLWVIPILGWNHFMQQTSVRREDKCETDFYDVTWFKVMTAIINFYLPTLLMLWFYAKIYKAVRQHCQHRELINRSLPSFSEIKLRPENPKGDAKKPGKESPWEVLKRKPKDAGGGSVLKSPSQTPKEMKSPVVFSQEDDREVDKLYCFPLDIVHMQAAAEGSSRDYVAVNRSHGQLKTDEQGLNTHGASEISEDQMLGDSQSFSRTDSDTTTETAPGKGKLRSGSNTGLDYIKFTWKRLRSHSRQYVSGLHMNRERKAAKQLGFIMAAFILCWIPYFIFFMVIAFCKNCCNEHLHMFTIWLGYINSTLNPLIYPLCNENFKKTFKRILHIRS

| Structure (SMILES) | pKi |
| --- | --- |
| O=C(O)C1CN(C2CC[C@]3(Cc4ccccc4Cc4ccccc43)C2)C1 (some centres not stated) | 8.20 |

target: Cytochrome P450 2D6 (Homo sapiens, UniProt P10635); assay: Inhibition of human CYP2D6 transfected in bactosome expression system by spectrofluorimetry; format: ADME; summary of the method: as §2
Sequence (P10635 whole entry): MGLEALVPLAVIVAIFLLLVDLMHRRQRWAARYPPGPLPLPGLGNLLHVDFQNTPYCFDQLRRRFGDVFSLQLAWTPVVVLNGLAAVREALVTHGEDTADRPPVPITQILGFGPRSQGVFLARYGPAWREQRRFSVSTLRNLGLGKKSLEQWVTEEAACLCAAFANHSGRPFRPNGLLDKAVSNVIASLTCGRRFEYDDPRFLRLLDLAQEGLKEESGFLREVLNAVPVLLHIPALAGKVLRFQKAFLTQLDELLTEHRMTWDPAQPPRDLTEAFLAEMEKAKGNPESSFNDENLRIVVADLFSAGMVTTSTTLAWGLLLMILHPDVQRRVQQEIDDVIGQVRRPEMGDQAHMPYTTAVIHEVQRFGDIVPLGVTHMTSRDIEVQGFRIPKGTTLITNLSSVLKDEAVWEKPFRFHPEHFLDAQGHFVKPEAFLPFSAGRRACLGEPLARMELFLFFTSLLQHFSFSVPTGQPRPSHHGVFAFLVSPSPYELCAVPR

| Structure (SMILES) | pIC50 |
| --- | --- |
| O=C(O)C1CN(C2CC[C@]3(Cc4ccccc4Cc4ccccc43)C2)C1 (some centres not stated) | < 5.00 |

test system: Rattus norvegicus; assay: Hypnotic activity in Sprague-Dawley rat assessed as total sleep time at 3 mg/kg, po administered during active phase; format: functional; summary of the method: as §1

| Structure (SMILES) | Time [min] |
| --- | --- |
| O=C(O)C1CN(C2CC[C@]3(Cc4ccccc4Cc4ccccc43)C2)C1 (some centres not stated) | 134.7 |

target: T2, Cytochrome P450 1A2 (Homo sapiens, UniProt P05177); assay: Inhibition of human CYP1A2 transfected in bactosome expression system by spectrofluorimetry; format: ADME; summary of the method: as §2
T2 sequence (P05177 whole entry): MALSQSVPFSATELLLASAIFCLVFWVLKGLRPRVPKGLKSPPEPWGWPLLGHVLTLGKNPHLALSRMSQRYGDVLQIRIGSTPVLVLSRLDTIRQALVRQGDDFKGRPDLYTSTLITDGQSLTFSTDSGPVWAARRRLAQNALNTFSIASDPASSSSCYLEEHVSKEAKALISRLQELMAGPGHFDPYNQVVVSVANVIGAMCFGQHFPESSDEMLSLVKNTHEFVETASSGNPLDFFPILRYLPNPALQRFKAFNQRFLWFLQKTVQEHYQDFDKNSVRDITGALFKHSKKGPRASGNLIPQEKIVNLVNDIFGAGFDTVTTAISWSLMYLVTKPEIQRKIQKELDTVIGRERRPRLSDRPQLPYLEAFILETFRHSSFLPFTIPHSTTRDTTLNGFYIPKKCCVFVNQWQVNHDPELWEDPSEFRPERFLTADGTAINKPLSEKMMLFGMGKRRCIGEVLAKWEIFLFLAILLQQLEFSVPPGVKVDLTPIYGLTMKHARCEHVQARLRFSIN

| Structure (SMILES) | pIC50 |
| --- | --- |
| O=C(O)C1CN(C2CC[C@]3(Cc4ccccc4Cc4ccccc43)C2)C1 (some centres not stated) | < 5.00 |

test system: Rattus norvegicus; assay: Hypnotic activity in Sprague-Dawley rat assessed as rapid eye movement sleep at 1 mg/kg, po administered during active phase; format: functional; summary of the method: as §1

| Structure (SMILES) | Time [min] |
| --- | --- |
| O=C(O)C1CN(C2CC[C@]3(Cc4ccccc4Cc4ccccc43)C2)C1 (some centres not stated) | 10.7 |

test system: Rattus norvegicus; assay: Hypnotic activity in Sprague-Dawley rat assessed as rapid eye movement latency period at 1 mg/kg, po administered during active phase; format: functional; summary of the method: as §1

| Structure (SMILES) | Time [min] |
| --- | --- |
| O=C(O)C1CN(C2CC[C@]3(Cc4ccccc4Cc4ccccc43)C2)C1 (some centres not stated) | 77.8 |

test system: Rattus norvegicus; assay: Hypnotic activity in Sprague-Dawley rat assessed as non-rapid eye movement latency period at 10 mg/kg, po administered during active phase; format: functional; summary of the method: as §1

| Structure (SMILES) | Time [min] |
| --- | --- |
| O=C(O)C1CN(C2CC[C@]3(Cc4ccccc4Cc4ccccc43)C2)C1 (some centres not stated) | 33.5 |

test system: Rattus norvegicus; assay: Hypnotic activity in Sprague-Dawley rat assessed as total sleep time at 10 mg/kg, po administered during active phase; format: functional; summary of the method: as §1

| Structure (SMILES) | Time [min] |
| --- | --- |
| O=C(O)C1CN(C2CC[C@]3(Cc4ccccc4Cc4ccccc43)C2)C1 (some centres not stated) | 145.2 |
